According to ChEMBL document CHEMBL1765030, “Discovery and preclinical evaluation of a novel class of cytotoxic propynoic acid carbamoyl methyl amides (PACMAs)” (J Med Chem, 2011):
pIC50: −log10 of the molar value. The source made the active and inactive calls. No cut-off for these calls is given here.

Legend:
MDA-MB-435 [1] = test: Induction of apoptosis in human MDA-MB-435 cells assessed as apoptotic cells at 10 uM after 48 hrs using by annexin V and propidium iodide staining by flow cytometry relative to control; format: functional
How it was run: (§1)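 Treatment was 10 μM for 24 and 48 h, with an untreated 48 h control run in parallel. Floating and adherent cells were pooled and stained with annexin V-FITC/propidium iodide, then read by flow cytometry (FITC and PE channels). Quadrants: annexin−/PI− viable; annexin+/PI− early apoptotic; annexin+/PI+ late apoptotic; lower right necrotic/debris.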

MDA-MB-435 [2] = test: Induction of apoptosis in human MDA-MB-435 cells assessed as necrotic cells at 10 uM after 48 hrs using by annexin V and propidium iodide staining by flow cytometry relative to control; format: functional; how it was run: as §1
MDA-MB-435 [3] = test: Induction of apoptosis in human MDA-MB-435 cells assessed as pre-necrotic cells at 10 uM after 24 hrs using by annexin V and propidium iodide staining by flow cytometry relative to control; format: functional; how it was run: as §1
MDA-MB-435 [4] = test: Cell cycle arrest in human MDA-MB-435 cells assessed as accumulation at G2/M phase at 5 uM after 12 hrs using propidium iodide staining by flow cytometry (reference value: 9%); format: functional
MDA-MB-435 [5] = test: Cytotoxicity against human MDA-MB-435 cells at 1 uM after 24 hrs using crystal violet staining by colony formation assay; format: functional, cell-based
How it was run: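 Cells were plated at 1000 per well, attached overnight, and exposed to 1 μM for 24 h. They were then washed and grown in fresh medium for 8–10 days until colonies formed, fixed in 1% glutaraldehyde for 30 min, and stained with 2% crystal violet for 30 min. Vehicle was DMSO.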

HCT-116 [6] = test: Cytotoxicity against human HCT116 cells […] after 72 hrs by MTT assay; format: functional, cell-based; conditions: HCT-116, 72 h
How it was run: (§2)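 Cells were attached overnight, then continuously exposed to drug for 72 h. MTT (0.5 mg/mL final) was added for 4 h at 37 °C, formazan dissolved in DMSO, and A570 read; all in triplicate. IC50 came from log(concentration) vs % cells killed. Media: RPMI-1640 for HT29, HCT116 p53+/+ and p53−/−, and HEY; DMEM for MDA-MB-435 and UMUC3; all with 10% FBS, 37 °C, 5% CO₂.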

[7] = Elimination rate constant in mouse at 24 mg/kg, ip; format: ADME, organism-based; design: dose 24 mg/kg, route intraperitoneal; conditions: in vivo
How it was run: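 Mice received a single 24 mg/kg i.p. injection, with two mice per time point. Blood was drawn into heparinized syringes at set times between 0.5 and 24 h, and plasma was separated by centrifugation and stored at −80 °C. Plasma drug was quantified by validated LC-MS (lowest quantification level 1 ng/mL), and parameters were derived by noncompartmental analysis.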

5637 = test: Cytotoxicity against human 5637 cells after 72 hrs by MTT assay; format: functional, cell-based; conditions: Homo sapiens, 5637, 72 h
MDA-MB-435 [8] = test: Induction of apoptosis in human MDA-MB-435 cells assessed as necrotic cells at 10 uM after 24 hrs using by annexin V and propidium iodide staining by flow cytometry relative to control; format: functional; how it was run: as §1
MDA-MB-435 [9] = test: Cell cycle arrest in human MDA-MB-435 cells assessed as accumulation at S phase at 5 uM after 12 hrs using propidium iodide staining by flow cytometry (reference value: 41%); format: functional
MDA-MB-435 [10] = test: Induction of apoptosis in human MDA-MB-435 cells assessed as pre-necrotic cells at 10 uM after 48 hrs using by annexin V and propidium iodide staining by flow cytometry relative to control; format: functional; how it was run: as §1
MDA-MB-435 [11] = test: Increase of mitochondrial superoxide accumulation in human MDA-MB-435 cells at IC50 to 3 times IC50 after 24 hrs by flow cytometry; format: functional, cell-based
How it was run: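 Cells were drug-treated at two concentrations for 24 h, then loaded with 5 μM MitoSOX Red for 10 min at 37 °C and washed three times in HBSS. Cells were either viewed by fluorescence microscopy or trypsinized, washed twice in HBSS and read by flow cytometry; untreated cells served as control.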

MDA-MB-435 [12] = test: Cell cycle arrest in human MDA-MB-435 cells assessed as accumulation at G0/G1 phase at 5 uM after 12 hrs using propidium iodide staining by flow cytometry (reference value: 50%); format: functional
MDA-MB-435 [13] = test: Induction of apoptosis in human MDA-MB-435 cells assessed as viable cells at 10 uM after 48 hrs using by annexin V and propidium iodide staining by flow cytometry relative to control; format: functional; conditions: MDA-MB-435, 48 h, read-out: Activity; how it was run: as §1
NCI/ADR-RES = test: Cytotoxicity against human NCI/ADR-RES cells after 72 hrs by MTT assay; format: functional, cell-based
MDA-MB-435 [14] = test: Cytotoxicity against human MDA-MB-435 cells after 72 hrs by MTT assay; format: functional, cell-based; conditions: MDA-MB-435, 72 h; how it was run: as §2
MDA-MB-435 [15] = test: Cell cycle arrest in human MDA-MB-435 cells assessed as accumulation at S phase at 5 uM after 6 hrs using propidium iodide staining by flow cytometry (reference value: 41%); format: functional
MDA-MB-435 [16] = test: Cell cycle arrest in human MDA-MB-435 cells assessed as accumulation at G0/G1 phase at 5 uM after 24 hrs using propidium iodide staining by flow cytometry (reference value: 50%); format: functional
HT-29 = test: Cytotoxicity against human HT-29 cells after 72 hrs by MTT assay; format: functional, cell-based; conditions: HT-29, 72 h; how it was run: as §2
MDA-MB-435 [17] = test: Cell cycle arrest in human MDA-MB-435 cells assessed as accumulation at G2/M phase at 5 uM after 24 hrs using propidium iodide staining by flow cytometry (reference value: 9%); format: functional
MDA-MB-435 [18] = test: Cell cycle arrest in human MDA-MB-435 cells assessed as accumulation at G0/G1 phase at 5 uM after 6 hrs using propidium iodide staining by flow cytometry (reference value: 50%); format: functional
MDA-MB-435 [19] = test: Cell cycle arrest in human MDA-MB-435 cells assessed as accumulation at S phase at 5 uM after 24 hrs using propidium iodide staining by flow cytometry (reference value: 41%); format: functional
MDA-MB-435 [20] = test: Induction of apoptosis in human MDA-MB-435 cells assessed as viable cells at 10 uM after 24 hrs using by annexin V and propidium iodide staining by flow cytometry relative to control; format: functional; conditions: MDA-MB-435, 24 h, read-out: Activity; how it was run: as §1
MDA-MB-435 [21] = test: Induction of apoptosis in human MDA-MB-435 cells assessed as apoptotic cells at 10 uM after 24 hrs using by annexin V and propidium iodide staining by flow cytometry relative to control; format: functional; how it was run: as §1
MDA-MB-435 [22] = test: Cell cycle arrest in human MDA-MB-435 cells assessed as accumulation at G2/M phase at 5 uM after 6 hrs using propidium iodide staining by flow cytometry (reference value: 9%); format: functional
UMUC3 = test: Cytotoxicity against human UM-UC-3 cells after 72 hrs by MTT assay; format: functional, cell-based; conditions: UMUC3, 72 h; how it was run: as §2
HCT-116 [23] = test: Cytotoxicity against p53 deficient human HCT116 cells […] after 72 hrs by MTT assay; format: functional, cell-based; conditions: HCT-116, 72 h; how it was run: as §2
HEY = test: Cytotoxicity against human HEY cells after 72 hrs by MTT assay; format: functional, cell-based; how it was run: as §2
[24] = Octanol-water distribution coefficient, log P of the compound; format: physicochemical
MDA-MB-435 [25] = test: Antitumor activity against human MDA-MB-435 cells xenografted in athymic nude mouse assessed as reduction of tumor burden at 10 mg/kg, ip for 9 days followed by 20 mg/kg, ip for 5 days followed by 40 mg/kg, ip for 12 days; format: functional, organism-based
How it was run: (§3)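 Athymic nude mice were inoculated s.c. on the rear flank with 1.5 × 10⁶ log-phase MDA-MB-435 cells. At ~100 mm³ average tumor volume, mice were randomized (n = 8) to vehicle (10% DMSO/90% sesame oil) or drug, given i.p. once daily, dosed by group mean body weight. Caliper tumor measurements were taken twice weekly, volume = d²×D/2; mice were followed 17 days after dosing ended, with body weight monitored.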

Mus musculus [26] = test: Toxicity in human MDA-MB-435 cells xenografted athymic nude mouse assessed as change in doy weight at 10 mg/kg, ip for 9 days followed by 20 mg/kg, ip for 5 days followed by 40 mg/kg, ip for 12 days; format: organism-based; conditions: in vivo; how it was run: as §3
Mus musculus [27] = test: Toxicity in human MDA-MB-435 cells xenografted athymic nude mouse assessed as histological changes in organ at 10 mg/kg, ip for 9 days followed by 20 mg/kg, ip for 5 days followed by 40 mg/kg, ip for 12 days; format: organism-based; conditions: in vivo
MDA-MB-435 [28] = test: Induction of apoptosis in human MDA-MB-435 cells assessed as up-regulation of p53 protein expression at 1 uM after 24 to 72 hrs by Western blotting; format: functional, cell-based
How it was run: (§4)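 Cells were treated with 1 μM for 24–72 h and lysed in 50 mM Tris-HCl pH 7.5, 150 mM NaCl, 1% NP-40. Equal protein (BCA) was run on 10% tris-glycine SDS-PAGE and blotted to nitrocellulose. Membranes were blocked in 5% BSA/PBS for 1 h, probed overnight at 4 °C with anti-p53 or anti-caspase-9 (plus tubulin/GAPDH antibodies), and detected by HRP secondary with ECL imaging.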

MDA-MB-435 [29] = test: Induction of apoptosis in human MDA-MB-435 cells assessed as decrease of caspase 9 protein expression at 1 uM after 24 to 72 hrs by Western blotting relative to control; format: functional; how it was run: as §4

| logP [24] | SMILES | Activity (MDA-MB-435 [1]) [%] | Activity (MDA-MB-435 [2]) [%] | Activity (MDA-MB-435 [3]) [%] | Activity (MDA-MB-435 [5]) | pIC50 (HCT-116 [6]) | pIC50 5637 | Activity (MDA-MB-435 [8]) [%] | Activity (MDA-MB-435 [10]) [%] | Activity (MDA-MB-435 [11]) | viability at 10 µM (MDA-MB-435 [13]) [%] | pIC50 (NCI/ADR-RES) | pIC50 (MDA-MB-435 [14]) | pIC50 (HT-29) | viability at 10 µM (MDA-MB-435 [20]) [%] | Activity (MDA-MB-435 [21]) [%] | pIC50 (UMUC3) | pIC50 (HCT-116 [23]) | pIC50 (HEY) | also measured |
| --- | --- | --- | --- | --- | --- | --- | --- | --- | --- | --- | --- | --- | --- | --- | --- | --- | --- | --- | --- | --- |
| 3.91 | C#CC(=O)N(c1ccc(-n2cnnn2)c(C)c1)C(C(=O)NC1CCCC1)c1ccccc1F (configuration not stated) | 3 | 62 | 6 | Active | 5.20 | 6.15 | 27 | 24 | Active | 11 | 6.00 | 5.85 | 5.74 | 66 | 1 | 5.20 | 5.26 | 5.82 | Activity (MDA-MB-435 [4]): 13%; k el [7]: 5.72e-05 s⁻¹; Activity (MDA-MB-435 [9]): 51%; Activity (MDA-MB-435 [12]): 36%; Activity (MDA-MB-435 [15]): 51%; Activity (MDA-MB-435 [16]): 33%; Activity (MDA-MB-435 [17]): 16%; Activity (MDA-MB-435 [18]): 40%; Activity (MDA-MB-435 [19]): 51%; Activity (MDA-MB-435 [22]): 9% |
| 3.7 | C#CC(=O)N(c1cccc(C(F)(F)F)c1)C(C(=O)NC1CCCC1)c1cccc(OC)c1 (configuration not stated) | 1 | 37 | 2 | Active | < 5.00 | 6.22 | 4 | 10 | Active | 52 | 6.70 | 5.20 | 5.14 | 93 | 1 | < 4.70 | 5.06 | 5.28 | Activity (MDA-MB-435 [25]): Active; Activity (Mus musculus [26]): 29 g; Activity (Mus musculus [27]): Non-toxic |
| 2.54 | C#CC(=O)N(c1cc(OC)cc(OC)c1)C(C(=O)NC1CCCCC1)c1ccc(OC)cc1 (configuration not stated) | 3 | 35 | 2 | Active | 4.90 | 5.66 | 2 | 9 | Active | 53 | 6.52 | 5.27 | 5.20 | 95 | 1 | < 4.70 | 4.96 | 5.36 | Activity (MDA-MB-435 [28]): Active; fold change (FC) (MDA-MB-435 [29]): 2 |
